The results in this text go back to ChEMBL document CHEMBL4385626, “SAR optimization studies on modified salicylamides as a potential treatment for acute myeloid leukemia through inhibition of the CREB pathway” (Bioorg Med Chem Lett, 2019).

pIC50: −log10 of the molar value. Calls of active or inactive are those of the source. The rule behind the calls is not given here.

The subject of series [1] is HL-60. The series can be described thus: Induction of cell cycle arrest in human HL60 cells assessed as S phase at 1 uM incubated for 1 day by DAPI staining based flow cytometric analysis (reference value: 27.5 +/- 0.57%). The format is functional.
Series [2] is described as follows: AUC (0 to infinity) in NSG mouse at 2 mg/kg, iv measured after 7 to 150 mins by LC/MS/MS analysis. On the set-up: dose 2 mg/kg, time infinity, route intravenous. The note with it: in vivo. The format is ADME, organism-based. In outline:
(§1)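 Single IV dose of 2 mg/kg to NSG mice (NOD.Cg-Prkdc scid Il2rg tm1Wjl/SzJ), vehicle DMSO/Kolliphor EL/water (3/5/82). Compound levels measured in plasma at various times after injection. PK parameters derived from the plasma time-concentration profiles.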

Series [3] can be described thus: Elimination half life in NSG mouse at 2 mg/kg, iv measured after 7 to 150 mins by LC/MS/MS analysis. The format is ADME, organism-based. To be noted: in vivo, read-out: beta t1/2 (converted). The essentials:
as §1

Series [4] relates to HL-60. The series can be described thus: Induction of apoptosis in human HL60 cells assessed as late apoptotic cells at 1 uM incubated for 1 day by AnnexinV/DAPI double staining based flow cytometric analysis (reference value: 1.2 +/- 0.03%). It is filed as functional.
In series [5] the test system is HL-60. The series can be described thus: Induction of apoptosis in human HL60 cells assessed as PARP cleavage level at 1 uM incubated for 1 day by DAPI staining based flow cytometric analysis (reference value: 1.2 +/- 0.1%). The format is functional. (A flow cytometer gives signals particle by particle.)
Series [6] deals with KG-1. The series can be described thus: Cytotoxicity against human KG1 cells incubated for 3 days by CellTiter-Glo luminescent assay. The note with it: KG-1, 72 h. It is filed as functional, cell-based. The essentials: (§2)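 CellTiter-Glo viability read-out on leukemia cell lines. IC50 reported as the average of triplicates.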
In general terms: ATP-based viability assays read luminescence as a measure of living cells.

The nature of series [7]: Volume of distribution at steady state in NSG mouse at 2 mg/kg, iv measured after 7 to 150 mins by LC/MS/MS analysis. It is filed as ADME, organism-based. To be noted: in vivo. In outline:
as §1

Series [8] can be described thus: Clearance in NSG mouse at 2 mg/kg, iv measured after 7 to 150 mins by LC/MS/MS analysis. It is filed as ADME, organism-based. The note with it: in vivo. The essentials: as §1
The species named for series [9] is Homo sapiens. The series can be described thus: Inhibition of CREB in human HL60 cells assessed as downregulation of POLD2 gene expression at 1 uM incubated for 1 day by RT-qPCR analysis. It is filed as cell-based. The essentials: (§3)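 HL60 cells given 1 μM compound for 1 d. RFC3 and POLD2 mRNA measured by RT-qPCR and normalized to 7SL lncRNA. Results given as mean of three independent experiments ± SEM.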
Background: In qPCR the cycle at which signal appears reflects the starting amount.

Series [10] in a line: MRT (0 to infinity) in NSG mouse at 2 mg/kg, iv measured after 7 to 150 mins by LC/MS/MS analysis. The format is ADME, organism-based. To be noted: in vivo. In outline: as §1
Series [11] deals with NALM-6. The series can be described thus: Cytotoxicity against human NALM6 cells incubated for 3 days by CellTiter-Glo luminescent assay. To be noted: NALM-6, 72 h. The format is functional, cell-based. In outline: as §2
Series [12] relates to HL-60. The series can be described thus: Induction of cell cycle arrest in human HL60 cells assessed as cyclin B expression in G2 phase by measuring as fluorescence intensity level at 1 uM incubated for 1 day by flow cytometric analysis (reference value: 1196.33 +/- 40.48). The format is functional.
The species entered for series [13] is Homo sapiens. The series can be described thus: Inhibition of CREB in human HL60 cells assessed as downregulation of RFC3 gene expression at 1 uM incubated for 1 day by RT-qPCR analysis. The format is cell-based. The essentials: as §3
Series [14] is described as follows: Apparent volume of distribution in NSG mouse at 2 mg/kg, iv measured after 7 to 150 mins by LC/MS/MS analysis. The format is ADME, organism-based. The note with it: in vivo. In outline: as §1
Series [15] deals with HL-60. The series can be described thus: Cytotoxicity against human HL60 cells incubated for 3 days by CellTiter-Glo luminescent assay. The format is functional, cell-based. To be noted: HL-60, 72 h. The essentials: as §2
Series [16] is described as follows: Metabolic stability in human liver microsomes assessed as half life in presence of NADPH by LC-MS/MS analysis. It is filed as ADME, Microsome.
Series [17] has as its system Bone marrow cell. The series can be described thus: Cytotoxicity against human bone marrow cells incubated for 3 days by CellTiter-Glo luminescent assay. The format is cell-based. To be noted: 72 h.
The subject of series [18] is Jurkat. The series can be described thus: Cytotoxicity against human Jurkat cells incubated for 3 days by CellTiter-Glo luminescent assay. It is filed as functional, cell-based. The note with it: 72 h. In outline:
as §2

Series [19] is described as follows: Metabolic stability in mouse liver microsomes assessed as half life in presence of NADPH by LC-MS/MS analysis. The format is ADME, Microsome.
A short description of series [20]: AUC (0 to t) in NSG mouse at 2 mg/kg, iv measured after 7 to 150 mins by LC/MS/MS analysis. It is filed as ADME, organism-based. The note with it: in vivo. The essentials: as §1
For series [21], the system named is HL-60. The series can be described thus: Induction of apoptosis in human HL60 cells assessed as early apoptotic cells at 1 uM incubated for 1 day by AnnexinV/DAPI double staining based flow cytometric analysis (reference value: 3.2 +/- 0.1%). The format is functional.
A short description of series [22]: Inhibition of KIX-RLucC fused CBP (unknown origin) binding to KID-RLucN fused CREB (unknown origin) transfected in human HEK293 cells preincubated with compound 30 mins before forskolin addition and measured after 90 mins in presence of coelenterazine by split Renilla luciferase complementation assay.
Series [23] can be described thus: Plasma concentration in NSG mouse at 2 mg/kg, iv measured after 7 to 150 mins by LC/MS/MS analysis. It is filed as ADME, organism-based. The note with it: in vivo. In outline:
as §1

The species entered for series [24] is Homo sapiens. The series can be described thus: Inhibition of CBP KIX domain (unknown origin) binding to BODIPY-labeled phosphorylated CREB KID domain (unknown origin) interaction pre-incubated for 30 mins by fluorescence polarization assay. The essentials: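 Fluorescence polarization with BODIPY-labeled phosphorylated CREB KID domain and the CBP KIX domain. Polarization reports the degree of KIX-KID binding.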

The test system of series [25] is HL-60. The series can be described thus: Induction of cell cycle arrest in human HL60 cells assessed as M phase at 1 uM incubated for 1 day by DAPI staining based flow cytometric analysis (reference value: 2.64 +/- 0.06%). The format is functional.
Series [26] relates to HL-60. The series can be described thus: Induction of cell cycle arrest in human HL60 cells assessed as G2 phase at 1 uM incubated for 1 day by DAPI staining based flow cytometric analysis (reference value: 21.4 +/- 0.42%). The format is functional.
The subject of series [27] is HL-60. The series can be described thus: Induction of cell cycle arrest in human HL60 cells assessed as accumulation at G1 phase at 1 uM incubated for 1 day by DAPI staining based flow cytometric analysis (reference value: 48.37 +/- 0.15%). The format is functional.

On to `N#Cc1ccc(NC(=O)c2ccc3cccnc3c2O)cc1`, for which the Activity came out at 33.7% in [1], 3% in series [4], 17.3% in [5] and 6.3% in [21]. For the same compound, the AUC(0-inf) (commonly total exposure, with the tail of the curve extrapolated) in [2] came to 4090 ng·h/mL. The half-life in series [3] is 1.39 h; in series [16], 2.07 h; in [19], 2.61 h. Also, the pIC50 (in general, the IC50 on a negative log10 scale, so that one unit is a factor of ten) in series [6] was 5.63; in series [11], 6.89; in [15], 6.43; in [17], 5.51; in [18], 6.74. In series [7], this compound had a Vdss of 0.00022 mg/ng/mL. Moreover, the CL in series [8] is 0.00049 mg/ng/mL/h. Further, the inhibition entry in [9] and in series [13] was “inactive” throughout. In addition, the MRT inf (commonly the average time that molecules of a dose stay in the body) in series [10] came out at 0.458 h. The FI in [12] was 875.33. For the same compound, the Vz in series [14] worked out at 0.00098 mg/ng/mL. Besides, the AUC(0-t) (in general, the area under the concentration-time curve up to a stated or last time point) in [20] was found to be 4070 ng·h/mL.

In series [2], `O=C(Nc1ccc([N+](=O)[O-])cc1Cl)c1cc(Cl)ccc1O` [NICLOSAMIDE] came in with a total exposure AUC(0-inf) of 536 ng·h/mL. In addition, the half-life was 0.56 h in series [3], 0.35 h in [16] and 0.11 h in series [19]. Besides, the negative-log IC50 (pIC50) in series [6] is 6.44; in series [11] it was 6.21; in series [15], 6.52; in series [17] it was less than 5.00; in series [22], 5.82; in [18], 6.40. The compound also gave a Vdss in series [7] of 0.0015 mg/ng/mL. In addition, in series [10], the mean residence time MRT inf was 0.404 h. The Vz in [14] came to 0.0025 mg/ng/mL. Further, the AUC(0-t) in [20] is 536 ng·h/mL. In series [23], this compound registered a Cp of 0.12 ng/mL.

Consider `O=C(Nc1cc(C(F)(F)F)cc(C(F)(F)F)c1)c1cc(Br)c(-c2ccccc2)cc1O`, for which the Activity in [1] came out at 14.27%; in series [25], 1.23%; in series [4], 30.9%; in series [5] it was 58.1%; in [26] it was 14.37%; in series [21], 8.8%. The Activity in series [27] turned out to be 69.77%. The compound also returned an AUC(0-inf) in [2] of 2330 ng·h/mL. For the same compound, the inhibition entry in series [24], in series [9] and in series [13] was “Active” throughout. The half-life was 2.05 h in series [3], 2.65 h in series [16] and 2.65 h in [19]. Moreover, the pIC50 was 6.52 in [6]; 6.08 in [11]; 6.37 in series [15]; less than 5.00 in series [17]; 5.81 in series [22]; 6.17 in series [18]. The Vdss in series [7] is 0.00087 mg/ng/mL. In [8], this compound had a CL of 0.00086 mg/ng/mL/h. Moreover, the mean residence time MRT inf in series [10] was 1.02 h. Also, the Vz in series [14] is 0.003 mg/ng/mL. This compound also yielded an exposure AUC(0-t) in series [20] of 2250 ng·h/mL. This compound returned a Cp in [23] of 19 ng/mL.
